Assay outcomes (PubChem)
Sampled rows, rich in hits. Any-hit rate of the full collection: about 5.7%.
CSC inhib: blocks cancer stem cells. cancer stem cell-like cells viability, luminescence. 300,000 compounds, 1.1% hits. AID 2717. inhibition, % at 7.5 µM; in the data active = inhibition above about 75%; inconclusive = no clear call, values can overlap the other calls; tested in HMLE shEcad cells
T cruzi inh: T. cruzi replication inhibition; 300,000 compounds, 1.4% hits; inhibition, % (concentration not given with the values); T. cruzi beta-gal in NIH3T3, luminescence, 90 h;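 active = mean inhibition across valid replicates above about 55%, limit read from the data; inconclusive = mean below that limit but half or more replicates reach it; inactive = mean below it, under half of replicates reach it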;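 note: signal also drops with host cell toxicity which is not excluded here; 0% = plate median of DMSO wells and 100% = zero luminescence signal; higher percent means less beta-gal luminescence so fewer parasites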
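Assay system: NIH/3T3 host cells with β-galactosidase reporter T. cruzi; input: 5,000 host fibroblasts per well; compound: single 50 nL compound addition per well in DMSO; timing: ≥90 h infection period, 3 h prior cell attachment; measured by: GalScreen β-gal luminescence, detergent lysis, 60 min; evaluation: percent inhibition of parasite-derived β-gal signal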
Calb FLC: affects C. albicans growth with fluconazole. 300,000 compounds, 0.57% hits. growth inhibition, % (concentration not given with the values). C. albicans CaCi-2 (fluconazole-resistant clinical isolate) + fluconazole, Alamar Blue growth, 48 h;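 active = growth inhibition above about 58% in most replicates, limit read from the data, passing the limit was not always enough; inconclusive = exactly half the replicates above a set limit; inactive = most replicates below a set limit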;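 note: all wells also contain fluconazole at 8 µg/ml as a sub-toxic cotreatment; 0% = median of DMSO wells and 100% = median of geldanamycin control wells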
Mdm2-MdmX inh: inhibitors of human Mdm2/MdmX interaction. SaOS-2 split-luciferase Mdm2/MdmX complementation, luminescence. inhibition, % at 8 µM. 330,000 compounds, 3% hits. AID 485346;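 active = inhibition of at least 50% at 8 µM in the primary screen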
Target sequence (O15151 whole entry, looked up): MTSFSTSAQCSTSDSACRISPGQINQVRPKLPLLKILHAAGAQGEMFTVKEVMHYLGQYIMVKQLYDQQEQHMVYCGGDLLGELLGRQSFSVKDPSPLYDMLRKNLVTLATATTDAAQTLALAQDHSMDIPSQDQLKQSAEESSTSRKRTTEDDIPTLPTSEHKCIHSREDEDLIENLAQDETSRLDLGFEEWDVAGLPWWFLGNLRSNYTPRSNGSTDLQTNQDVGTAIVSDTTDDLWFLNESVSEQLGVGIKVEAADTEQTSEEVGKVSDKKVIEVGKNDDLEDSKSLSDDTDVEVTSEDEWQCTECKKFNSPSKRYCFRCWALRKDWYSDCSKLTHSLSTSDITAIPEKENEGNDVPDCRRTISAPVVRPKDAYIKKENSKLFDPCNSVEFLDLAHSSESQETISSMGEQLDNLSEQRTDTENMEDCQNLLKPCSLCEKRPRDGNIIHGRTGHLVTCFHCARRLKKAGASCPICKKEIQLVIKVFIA
Target sequence (Q00987 whole entry, looked up): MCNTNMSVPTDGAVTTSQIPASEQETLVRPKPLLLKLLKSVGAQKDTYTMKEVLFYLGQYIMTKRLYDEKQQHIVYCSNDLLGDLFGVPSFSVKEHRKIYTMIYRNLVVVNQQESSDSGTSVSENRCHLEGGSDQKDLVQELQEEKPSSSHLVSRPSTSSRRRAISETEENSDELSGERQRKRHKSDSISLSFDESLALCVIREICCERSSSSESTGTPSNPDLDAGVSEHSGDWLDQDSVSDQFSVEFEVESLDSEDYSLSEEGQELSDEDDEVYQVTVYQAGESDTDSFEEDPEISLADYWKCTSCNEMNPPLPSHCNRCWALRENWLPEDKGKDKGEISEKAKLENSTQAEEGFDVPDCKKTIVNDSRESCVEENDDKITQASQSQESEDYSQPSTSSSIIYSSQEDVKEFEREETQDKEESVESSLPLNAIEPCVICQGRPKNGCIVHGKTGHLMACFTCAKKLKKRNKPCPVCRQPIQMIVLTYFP
SKKanGAS inh: SKKanGAS growth inhibition; inhibition, % at 7.5 µM; S. pyogenes SKKanGAS, kanamycin growth, BacTiter-Glo, 6 h; 300,000 compounds, 1.3% hits; AID 1662;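 active = mean replicate score, as percent of positive control median, at least 50; inconclusive = mean below 50 but one replicate at or above 50; inactive = mean and every replicate below 50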;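 note: strain carries kanamycin resistance gene driven by streptokinase promoter and grows in 40 µg/ml kanamycin; loss of luminescence reflects streptokinase promoter inhibition or plain growth inhibition; 0% = median of DMSO wells and 100% = positive control at its reference dose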
Beta apoptosis: blocks beta cell apoptosis; INS-1E cytokine-induced death, ATP luminescence, 48 h; percent of positive-control rescue, neutral wells zero; protection from apoptosis, % (test concentration not listed); 300,000 compounds, 0.8% hits; AID 435005;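 active = Every replicate reaches about 75%, or at least half do and their mean reaches it too, limit read from the data; inconclusive = At least half of replicates reach the limit but their mean does not; inactive = Under half of replicates reach the limit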;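 note: 0% = cytokine-treated negative control wells and 100% = positive control rescue; higher means more ATP so stronger rescue from cytokine killing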
Mdm2 MdmX conf: confirmation of human Mdm2/MdmX interaction inhibitors | shares compounds with Mdm2-MdmX inh | Mdm2-MdmX binding, luminescent assay | inhibition, % at 8 µM | 10,000 compounds, 55% hits; in the data active = inhibition above about 40%
FLuc counter: inhibits full-length luciferase, flagging false Mdm2/MdmX hits; shares compounds with Mdm2-MdmX inh; inhibition, % at 8 µM; SaOS-2 full-length luciferase counterscreen, luminescence; 6,200 compounds, 77% hits;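 active = mean inhibition at 8 µM reaching about 37%, which flags the compound as non-specific, limit read from the data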;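 note: p53-null SaOS-2 cells with luciferase driven by a doxycycline-inducible promoter; compound on cells about two nights before reading with doxycycline added after day one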
Numbers without * were called inactive; ? = inconclusive; · = not tested or not shown.

SMILES | CSC inhib | T cruzi inh | Calb FLC | Mdm2-MdmX inh | SKKanGAS inh | Beta apoptosis | Mdm2 MdmX conf | others
Cc1ccc(-c2nnc(Sc3nc4ccccc4o3)c3ccccc23)cc1 | ? | 13 | 4 | 53* | 6 | 2 | -8
COc1ccc(C(=O)Nc2ccc(NC(=O)c3ccccc3)cc2)cc1S(=O)(=O)N1CCOCC1 | -6 | -2 | 2 | 86* | -1 | 6 | -5
CCCc1cc(NC(=O)COC(=O)c2nccnc2N)n(-c2ccccc2)n1 | -8 | · | · | -9 | · | -5 | ·
CCCc1cc(=O)oc2cc(OCC(=O)NCCCn3ccnc3)c(Cl)cc12 | 33 | 1 | -4 | 9 | -1 | -3 | ·
COCCCn1c(SCC(=O)NC2CCS(=O)(=O)C2)nnc1-c1ccc(Cl)cc1 (stereo not given) | 11 | · | · | 4 | · | -3 | ·
O=S(=O)(c1ccc2ccccc2c1)N1CCCCCC1 | 8 | -8 | -19 | 17 | 2 | 1 | ·
CC(=O)N1CCN(c2ccc(S(=O)(=O)N3CCCCC3)cc2[N+](=O)[O-])CC1 | -12 | · | · | 18 | · | 2 | ·
Cc1ccc(OCC(=O)Nc2ccc(Cl)cc2)c(-n2nc3ccccc3n2)c1 | 17 | 7 | -5 | 78* | -4 | 47 | 72* | FLuc counter=81*
OCCN1CCN(c2nc(-c3ccccc3)c3cc(Br)ccc3n2)CC1 | 7 | 45 | -15 | 26 | 4 | -3 | ·
COc1ccc2cc3c(N)nn(C(=O)Cc4ccccc4OC)c3nc2c1 | 1 | 10 | 3 | 72* | -1 | -4 | 67* | FLuc counter=62*
CC(=O)c1sc(NC(=O)C2(F)C(F)(F)C(F)(F)C(F)(F)C(F)(F)C2(F)F)nc1C | -11 | -11 | 21 | 93* | 33 | 109* | 85* | FLuc counter=29
COc1ccc(/C=C/C(=O)c2ccc(C(=O)/C=C/c3ccc(OC)c(OC)c3)cc2)cc1OC | · | ? | 5 | 54* | 25 | · | 3
CCOCCOC(=O)c1[nH]c2c(c1C)C(=O)CC(c1cccs1)C2 (stereo not given) | 57 | 21 | 6 | 54* | 1 | 24 | 61* | FLuc counter=92*
O=C1C=C(N2CCOCC2)c2ccccc2C1=O | 21 | -33 | 25 | 74* | 34 | 104* | 20
COc1ccccc1-n1c(SCC(N)=O)nc2sc3c(c2c1=O)CCC3 | 2 | -3 | -4 | 15 | -5 | -3 | ·
CCCCS(=O)(=O)/C=C\C=C/S(=O)(=O)CCCC | 111* | 23 | 1 | 94* | -3 | 85* | 99* | FLuc counter=51*
CC(C)(C)OC(=O)NCCCCCNC(=O)c1[nH]cnc1C(=O)Nc1cccc(Cl)c1 | 11 | · | · | 50 | · | 5 | ·
CC1C(=O)N2CCCc3cc(NC(=O)c4ccccc4C(F)(F)F)cc1c32 (stereo not given) | 3 | -7 | 31 | 15 | 14 | -2 | ·
COc1ccccc1NS(=O)(=O)c1ccc(-c2cnc(C3CC3)o2)cc1 | 17 | -6 | 8 | 70* | -15 | 16 | 64* | FLuc counter=81*
CC(C)(C)C(=O)/C(=C/c1ccc(Cl)cc1)n1cncn1 | 30 | 18 | -1 | 99* | -1 | -52 | 100* | FLuc counter=0
O=C(CCC1COc2ccccc2O1)Nc1ccc(Cl)cn1 (stereo not given) | 61 | · | · | 67* | · | -8 | 45* | FLuc counter=84*
CSc1ccc(C(=O)C2CCCN(C(=O)CCc3c(C)nn(C)c3C)C2)cc1 (stereo not given) | -5 | 1 | -2 | 11 | 1 | 29 | ·
COc1cccc(N=Nc2c(N)[nH]n3c(=O)cc(-c4ccccc4)nc23)c1 | -8 | · | 5 | 62* | 110* | 26 | 34
COc1ccccc1/C=C/C(=O)OCC(=O)N1CCN(S(=O)(=O)c2ccc(C)cc2C)CC1 | · | · | · | 8 | · | · | ·
C=CCc1ccccc1OCC(=O)N/N=C/c1ccc(OC(C)=O)cc1OC(C)=O | 77* | 33 | 7 | 52* | 14 | -21 | 51* | FLuc counter=37*
SMILES | CSC inhib | T cruzi inh | Calb FLC | Mdm2-MdmX inh | SKKanGAS inh | Beta apoptosis | Mdm2 MdmX conf | others
O=C(NCCN1CCOCC1)c1ccc2c(c1)N(Cc1ccccc1)C(=O)CS2 | -8 | -3 | 9 | 14 | 4 | -10 | ·
CCOc1ccc(C(=O)/C=C/c2cc(OC)c(OC)c(OC)c2)cc1 | 48 | 1 | -3 | 63* | -3 | -28 | 55* | FLuc counter=49*
Cc1ccc(C)c(Nc2nc3c(S(=O)(=O)c4ccccc4)nnn3c3ccccc23)c1 | 7 | 6 | 3 | 37 | 28 | 12 | ·
O=C(COC(=O)Cn1cnc2ccccc21)Nc1ccc(F)c(F)c1 | 18 | · | · | -18 | · | -8 | ·
CCCC(=O)Nc1ccc2oc(-c3ccncc3)nc2c1 | 0 | -11 | 1 | -29 | 4 | 1 | ·
O=S(=O)(NC1CC(NS(=O)(=O)OCC(Cl)(Cl)Cl)C2CCCCC12)OCC(Cl)(Cl)Cl (stereo not given) | 83* | 7 | -11 | 77* | 91* | -5 | 70* | FLuc counter=59*
Cc1ccc(S(=O)(=O)CCC(=O)N(CCCN2CCOCC2)c2nc3ccccc3s2)cc1 | 9 | 12 | 13 | 64* | 0 | · | 33
O=S(=O)(c1ccccc1F)N1CCN(CCOc2ccccc2)CC1 | 8 | · | · | 17 | · | 13 | ·
CN1CCN(Cc2cc(Cl)c3cccnc3c2OC(=O)c2cccs2)CC1 | 17 | 5 | 2 | 29 | 0 | 50 | ·
COc1ccc(NC(=O)CN(C)C(=O)C2=NN(c3ccccc3)C(=O)CC2)cc1 | · | · | · | 6 | · | -7 | ·
O=C(NCc1ccccc1)Nc1cccn(Cc2c(F)cccc2Cl)c1=O | -23 | 43 | -7 | 56* | 8 | 11 | 43* | FLuc counter=73*
Cc1ccc(-n2cc(CNCCCn3ccnc3C)c(-c3ccc(F)cc3)n2)cc1 | -1 | 84* | 4 | 73* | 4 | 7 | 30
COc1cccc(N(C(=O)Cn2nnc(-c3ccc(Cl)cc3)n2)C(C(=O)NCC2CCCO2)c2ccc(C)cc2)c1 (stereo not given) | -1 | 2 | 5 | 56* | -1 | -1 | -1
Cc1ccc2c(c1)c(C1=c3ccccc3=NC1=O)c(O)n2C | 72 | 13 | 11 | 16 | -10 | -3 | ·
S=c1[nH]c(-c2ccccc2)cn1/N=C/c1ccccc1Br | 23 | 19 | -25 | -18 | 11 | 18 | ·
Cc1cccc(/C=C/C(=O)c2ccc([N+](=O)[O-])o2)c1 | 24 | 41 | 7 | 100* | 56* | 117* | 100* | FLuc counter=53*
